Assays:
Assay type in all cases: functional
RXF 393 = experiment: Growth inhibition of human RXF393 cells after 48 hrs by sulforhodamine B assay; details: RXF 393, 48 h; for CC50: read-out: LC50 (the source's name)
Summary of the method: (§1)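 NCI five-dose screen on the full 60-cell-line panel. Cells were given 10-fold dilutions from 10^-4 to 10^-8 M with continuous 48 h exposure, and growth was read by SRB staining. Percent growth was taken from time-zero, control and treated absorbances. GI50, TGI and LC50 were then derived, the GI50 being the concentration that gives a 50% lower net protein increase than control.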

SK-OV-3 = experiment: Growth inhibition of human SKOV3 cells after 48 hrs by sulforhodamine B assay; details: SK-OV-3, 48 h; summary of the method: as §1
[1] = Growth inhibition of human NCI-ADR-RES cells after 48 hrs by sulforhodamine B assay; details: for CC50: read-out: LC50 (the source's name); summary of the method: as §1
SK-MEL-2 = experiment: Growth inhibition of human SK-MEL-2 cells after 48 hrs by sulforhodamine B assay; details: SK-MEL-2, 48 h; for CC50: read-out: LC50 (the source's name); summary of the method: as §1
MDA-MB-435 = experiment: Growth inhibition of human MDA-MB-435 cells after 48 hrs by sulforhodamine B assay; details: MDA-MB-435, 48 h; summary of the method: as §1
LOX IMVI = experiment: Growth inhibition of human LOXIMVI cells after 48 hrs by sulforhodamine B assay
Summary of the method: (§2)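 NCI 60-panel five-dose test at 10-fold dilutions, 10^-4 to 10^-8 M, with 48 h continuous exposure and SRB protein read-out. Percent growth derived from time-zero, untreated-control and treated absorbances. GI50 is the concentration where [(Ti-Tz)/(C-Tz)]×100 = 50. TGI is taken at Ti = Tz. LC50 is taken at [(Ti-Tz)/Tz]×100 = -50.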

Malme-3M = experiment: Growth inhibition of human MALME-3M cells after 48 hrs by sulforhodamine B assay; summary of the method: as §2
SNB-19 [2] = experiment: Growth inhibition of human SNB19 cells after 48 hrs by sulforhodamine B assay; details: SNB-19, 48 h
Summary of the method: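 NCI 60-cell panel, five concentrations (10-fold dilutions, 0.01–100 µM), 48 h continuous exposure; SRB protein stain read spectrophotometrically. Percent growth from time-zero, untreated-control and treated absorbances. GI50 is the concentration giving 50% lower net protein increase than control. Values beyond the tested range are reported as more or less than the highest or lowest concentration.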

SF-268 [3] = experiment: Growth inhibition of human SF268 cells after 48 hrs by sulforhodamine B assay; details: SF-268, 48 h; for CC50: read-out: LC50 (the source's name); summary of the method: as §1
HCT-116 [4] = experiment: Growth inhibition of human HCT116 cells after 48 hrs by sulforhodamine B assay; details: HCT-116, 48 h; summary of the method: as §2
NCI-H322M = experiment: Growth inhibition of human NCI-H322M cells after 48 hrs by sulforhodamine B assay; details: for CC50: read-out: LC50 (the source's name); summary of the method: as §1
NCI-H226 = experiment: Growth inhibition of human NCI-H226 cells after 48 hrs by sulforhodamine B assay; details: NCI-H226, 48 h; for CC50: read-out: LC50 (the source's name); summary of the method: as §1
RPMI-8226 = experiment: Growth inhibition of human RPMI8226 cells after 48 hrs by sulforhodamine B assay; details: RPMI-8226, 48 h; for CC50: read-out: LC50 (the source's name); summary of the method: as §1
CCRF-CEM = experiment: Growth inhibition of human CCRF-CEM cells after 48 hrs by sulforhodamine B assay; summary of the method: as §2
TK-10 = experiment: Growth inhibition of human TK10 cells assessed as cell growth at 10^-5 M after 48 hrs by sulforhodamine B assay; details: TK-10, 48 h, read-out: Activity
Summary of the method: (§3)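 NCI primary one-dose screen: single concentration of 10^-5 M added to culture, 48 h incubation, SRB protein-dye endpoint. Percent growth of treated cells measured spectrophotometrically against untreated controls.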

SN12C = experiment: Growth inhibition of human SN12C cells assessed as cell growth at 10^-5 M after 48 hrs by sulforhodamine B assay; details: read-out: Activity
Summary of the method: (§4)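 NCI 60-cell-line primary one-dose screen. Cells were exposed to a single 10^-5 M concentration for 48 h. The end point was sulforhodamine B protein staining, read spectrophotometrically. Results are reported as percent growth of treated cells relative to untreated control cells.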

[5] = Growth inhibition of human NCI-ADR-RES cells assessed as cell growth at 10^-5 M after 48 hrs by sulforhodamine B assay; details: read-out: Activity; summary of the method: as §4
OVCAR-5 = experiment: Growth inhibition of human OVCAR5 cells assessed as cell growth at 10^-5 M after 48 hrs by sulforhodamine B assay; details: OVCAR-5, 48 h, read-out: Activity; summary of the method: as §4
SK-MEL-5 = experiment: Growth inhibition of human SK-MEL-5 cells assessed as cell growth at 10^-5 M after 48 hrs by sulforhodamine B assay; details: SK-MEL-5, 48 h, read-out: Activity; summary of the method: as §4
U-251 = experiment: Growth inhibition of human U251 cells assessed as cell growth at 10^-5 M after 48 hrs by sulforhodamine B assay; details: U-251, 48 h, read-out: Activity; summary of the method: as §3
SNB-75 = experiment: Growth inhibition of human SNB75 cells assessed as cell growth at 10^-5 M after 48 hrs by sulforhodamine B assay; details: SNB-75, 48 h, read-out: Activity; summary of the method: as §3
SNB-19 [6] = experiment: Growth inhibition of human SNB19 cells assessed as cell growth at 10^-5 M after 48 hrs by sulforhodamine B assay; details: SNB-19, 48 h, read-out: Activity; summary of the method: as §3
SF-268 [7] = experiment: Growth inhibition of human SF268 cells assessed as cell growth at 10^-5 M after 48 hrs by sulforhodamine B assay; details: SF-268, 48 h, read-out: Activity; summary of the method: as §4
HCT-116 [8] = experiment: Growth inhibition of human HCT116 cells assessed as cell growth at 10^-5 M after 48 hrs by sulforhodamine B assay; details: HCT-116, 48 h, read-out: Activity
Summary of the method: (§5)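 NCI 60-cell-line primary screen. Single concentration of 10^-5 M, 48 h incubation. End point by sulforhodamine B protein staining read spectrophotometrically. Reported as percent growth of treated cells relative to untreated control cells.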

MOLT-4 = experiment: Growth inhibition of human MOLT4 cells assessed as cell growth at 10^-5 M after 48 hrs by sulforhodamine B assay; details: MOLT-4, 48 h, read-out: Activity; summary of the method: as §4
K562 = experiment: Growth inhibition of human K562 cells assessed as cell growth at 10^-5 M after 48 hrs by sulforhodamine B assay; details: K562, 48 h, read-out: Activity; summary of the method: as §5

Compound: O=C(CN1CCN(c2cc3c(cc2F)c(=O)c(C(=O)O)cn3C2CC2)CC1)Nc1ccc(C(=O)/C=C/c2ccccc2)cc1
- GI50 (RXF 393): 2.5 µM
- TGI (RXF 393): > 100 µM
- CC50 (RXF 393): > 100 µM
- GI50 (SK-OV-3): 27.3 µM
- LC50 (SK-OV-3): > 100 µM
- TGI (SK-OV-3): > 100 µM
- GI50 [1]: 9.75 µM
- TGI [1]: > 100 µM
- CC50 [1]: > 100 µM
- GI50 (SK-MEL-2): 2.94 µM
- TGI (SK-MEL-2): 11.3 µM
- CC50 (SK-MEL-2): > 100 µM
- GI50 (MDA-MB-435): 2.94 µM
- LC50 (MDA-MB-435): > 100 µM
- TGI (MDA-MB-435): > 100 µM
- GI50 (LOX IMVI): 2.32 µM
- LC50 (concentration killing 50% of starting cells) (LOX IMVI): > 100 µM
- TGI (LOX IMVI): > 100 µM
- GI50 (Malme-3M): 2.89 µM
- LC50 (Malme-3M): > 100 µM
- TGI (Malme-3M): 8.87 µM
- GI50 (SNB-19 [2]): 3.05 µM
- LC50 (SNB-19 [2]): > 100 µM
- TGI (SNB-19 [2]): > 100 µM
- GI50 (SF-268 [3]): 4.13 µM
- TGI (SF-268 [3]): > 100 µM
- CC50 (SF-268 [3]): > 100 µM
- GI50 (HCT-116 [4]): 0.66 µM
- LC50 (HCT-116 [4]): 9.55 µM
- TGI (HCT-116 [4]): 2.68 µM
- GI50 (NCI-H322M): 4.04 µM
- TGI (NCI-H322M): 58.7 µM
- CC50 (NCI-H322M): > 100 µM
- GI50 (NCI-H226): 6.83 µM
- TGI (NCI-H226): > 100 µM
- CC50 (NCI-H226): > 100 µM
- GI50 (RPMI-8226): 2.52 µM
- TGI (RPMI-8226): 6.73 µM
- CC50 (RPMI-8226): > 100 µM
- GI50 (CCRF-CEM): 4.09 µM
- LC50 (concentration giving 50% net cell kill) (CCRF-CEM): > 100 µM
- TGI (CCRF-CEM): > 100 µM
- growth at 10 µM (TK-10): 39.9%
- growth at 10 µM (SN12C): 11.3%
- growth at 10 µM [5]: 93.5%
- growth at 10 µM (OVCAR-5): 82.6%
- growth at 10 µM (SK-MEL-5): 13.6%
- growth at 10 µM (U-251): 14.9%
- growth at 10 µM (SNB-75): 61.8%
- growth at 10 µM (SNB-19 [6]): 40.3%
- growth at 10 µM (SF-268 [7]): 37%
- growth at 10 µM (HCT-116 [8]): -83.6%
- growth at 10 µM (MOLT-4): 19%
- growth at 10 µM (K562): 14.2%

Compound: COc1cc(/C=C/C(=O)c2ccc(NC(=O)CN3CCN(c4cc5c(cc4F)c(=O)c(C(=O)O)cn5C4CC4)CC3)cc2)cc(OC)c1OC
- GI50 (RXF 393): 0.34 µM
- TGI (RXF 393): 1.06 µM
- CC50 (RXF 393): 3.47 µM
- GI50 (SK-OV-3): 3.57 µM
- LC50 (SK-OV-3): > 100 µM
- TGI (SK-OV-3): > 100 µM
- GI50 [1]: 57.6 µM
- TGI [1]: > 100 µM
- CC50 [1]: > 100 µM
- GI50 (SK-MEL-2): 1.98 µM
- TGI (SK-MEL-2): 5.38 µM
- CC50 (SK-MEL-2): 43.7 µM
- GI50 (MDA-MB-435): 0.3 µM
- LC50 (MDA-MB-435): > 100 µM
- TGI (MDA-MB-435): 1.7 µM
- GI50 (LOX IMVI): 0.53 µM
- LC50 (concentration killing 50% of starting cells) (LOX IMVI): > 100 µM
- TGI (LOX IMVI): 2.65 µM
- GI50 (Malme-3M): 1.81 µM
- LC50 (Malme-3M): > 100 µM
- TGI (Malme-3M): 7.65 µM
- GI50 (SNB-19 [2]): 2.78 µM
- LC50 (SNB-19 [2]): > 100 µM
- TGI (SNB-19 [2]): > 100 µM
- GI50 (SF-268 [3]): 1.06 µM
- TGI (SF-268 [3]): 61.2 µM
- CC50 (SF-268 [3]): > 100 µM
- GI50 (HCT-116 [4]): 0.23 µM
- TGI (HCT-116 [4]): 0.69 µM
- GI50 (NCI-H322M): 0.29 µM
- TGI (NCI-H322M): 2.3 µM
- CC50 (NCI-H322M): > 100 µM
- GI50 (NCI-H226): 0.95 µM
- TGI (NCI-H226): 26 µM
- CC50 (NCI-H226): > 100 µM
- GI50 (RPMI-8226): 0.29 µM
- TGI (RPMI-8226): 0.77 µM
- CC50 (RPMI-8226): > 100 µM
- GI50 (CCRF-CEM): 0.32 µM
- LC50 (concentration giving 50% net cell kill) (CCRF-CEM): > 100 µM
- growth at 10 µM (TK-10): 19.1%
- growth at 10 µM (SN12C): 10.3%
- growth at 10 µM [5]: 98.2%
- growth at 10 µM (OVCAR-5): 16.9%
- growth at 10 µM (SK-MEL-5): -42.9%
- growth at 10 µM (U-251): -55.8%
- growth at 10 µM (SNB-75): 76.6%
- growth at 10 µM (SNB-19 [6]): 34.9%
- growth at 10 µM (SF-268 [7]): -1.11%
- growth at 10 µM (HCT-116 [8]): -88.2%
- growth at 10 µM (MOLT-4): -1.1%
- growth at 10 µM (K562): 1.66%
